Data from ChEMBL document CHEMBL4715848, “1,2,3-Triazole tethered 1,2,4-trioxanes: Studies on their synthesis and effect on osteopontin expression in MDA-MB-435 breast cancer cells” (2020).
The source made the active and inactive calls. No cut-off for these calls is given here.

Test system: not listed separately
Assay: (§1) Down regulation of OPN expression in human MDA-MB-435 cells at 50 uM measured after 24 hrs by Western blot analysis relative to control
Type: functional
Summary of the method: (§2)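 MDA-MB-435 cells (1x10^6 per 6 cm plate) grown 24 h in DMEM/10% FBS with penicillin-streptomycin, 37 °C, 5% CO2, then serum-starved 24 h. Treated 24 h with compound at 50 µM against a DMSO control. Secreted OPN in serum-free supernatant run on non-reducing 10% SDS-PAGE. Lysate β-actin run on 10% SDS-PAGE. Both probed with monoclonal antibodies, read by chemiluminescence and quantified by densitometry.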
In the case of `CC(CCC1OC(c2ccc(Cl)cc2)OOC1(C)C)CCn1cc(COC2[C@H]3OCO[C@H]3CO[C@@]23COC(C)(C)O3)nn1` (stereo partly specified), the “fold change (FC)” value was 0.15. With `C[C@@H]1CC[C@H]2[C@@H](C)C(OCc3cn(Cc4ccccc4)nn3)O[C@@H]3O[C@]4(C)CC[C@@H]1[C@]32OO4` (stereo partly specified) the “fold change (FC)” value was 0.3. For `COc1ccc(C2OOC(C)(C)C(CCC(C)CCn3cc(COC4[C@H]5OCO[C@H]5CO[C@@]45COC(C)(C)O5)nn3)O2)cc1` (stereo partly specified), the “fold change (FC)” value was 0.2. For `CC(CCC1OC(c2cccc(Br)c2)OOC1(C)C)CCn1cc(COC2[C@H]3OCO[C@H]3CO[C@@]23COC(C)(C)O3)nn1` (stereo partly specified), the “fold change (FC)” value was 0.15. For `C[C@@H]1CC[C@H]2[C@@H](C)C(O)O[C@@H]3O[C@]4(C)CC[C@@H]1[C@]32OO4` (stereo partly specified), the “fold change (FC)” value was 0.45. With `CC(CCC1OC(c2ccco2)OOC1(C)C)CCn1cc(COC2[C@H]3OCO[C@H]3CO[C@@]23COC(C)(C)O3)nn1` (stereo partly specified) the “fold change (FC)” value was 0.12.

Test system: MDA-MB-435
Assay: as §1
Type: functional
Summary of the method: as §2
With `CC(CCC1OC(c2cccc(Br)c2)OOC1(C)C)CCn1cc(-c2ccc(-c3cn(CCC(C)CCC4OC(c5cccc(Br)c5)OOC4(C)C)nn3)cc2)nn1` (stereo unspecified) the inhibition was “inactive”. With `CC(CCC1OC(c2ccc([N+](=O)[O-])cc2)OOC1(C)C)CCn1cc(-c2ccc(-c3cn(CCC(C)CCC4OC(c5ccc([N+](=O)[O-])cc5)OOC4(C)C)nn3)cc2)nn1` (stereo unspecified) the inhibition was “inactive”. In the case of `CC(CCC1OC(c2cccc3ccccc23)OOC1(C)C)CCn1cc(COC2[C@H]3OCO[C@H]3CO[C@@]23COC(C)(C)O3)nn1` (stereo partly specified), the inhibition was “inactive”. For `Cc1ccc(C2OOC(C)(C)C(CCC(C)CCn3cc(COC4[C@H]5OCO[C@H]5CO[C@@]45COC(C)(C)O5)nn3)O2)cc1` (stereo partly specified), the inhibition was “inactive”. In the case of `CC(CCC1OC(c2cccc([N+](=O)[O-])c2)OOC1(C)C)CCn1cc(COC2[C@H]3OCO[C@H]3CO[C@@]23COC(C)(C)O3)nn1` (stereo partly specified), the inhibition was “inactive”. In the case of `CC(CCC1OC2(CCCCC2)OOC1(C)C)CCn1cc(COC2[C@H]3OCO[C@H]3CO[C@@]23COC(C)(C)O3)nn1` (stereo partly specified), the inhibition was “inactive”. With `CC(CCC1OC(c2cccc3ccccc23)OOC1(C)C)CCn1cc(-c2ccc(-c3cn(CCC(C)CCC4OC(c5cccc6ccccc56)OOC4(C)C)nn3)cc2)nn1` (stereo unspecified) the inhibition was “inactive”. With `CC(CCC1OC(c2ccc3c(c2)OCO3)OOC1(C)C)CCn1cc(-c2ccc(-c3cn(CCC(C)CCC4OC(c5ccc6c(c5)OCO6)OOC4(C)C)nn3)cc2)nn1` (stereo unspecified) the inhibition was “inactive”. With `C[C@@H]1CC[C@H]2[C@@H](C)C(=O)O[C@@H]3O[C@@]4(C)CC[C@@H]1[C@]32OO4` the inhibition was “inactive”. For `CC(CCC1OC(c2ccco2)OOC1(C)C)CCn1cc(-c2ccc(-c3cn(CCC(C)CCC4OC(c5ccco5)OOC4(C)C)nn3)cc2)nn1` (stereo unspecified), the inhibition was “inactive”. In the case of `CC(CCC1OC(c2ccccc2Br)OOC1(C)C)CCn1cc(COC2[C@H]3OCO[C@H]3CO[C@@]23COC(C)(C)O3)nn1` (stereo partly specified), the inhibition was “inactive”. In the case of `CC(CCC1OC(c2ccccc2Br)OOC1(C)C)CCn1cc(-c2ccc(-c3cn(CCC(C)CCC4OC(c5ccccc5Br)OOC4(C)C)nn3)cc2)nn1` (stereo unspecified), the inhibition was “inactive”. With `COc1ccc(C2OOC(C)(C)C(CCC(C)CCn3cc(-c4ccc(-c5cn(CCC(C)CCC6OC(c7ccc(OC)cc7)OOC6(C)C)nn5)cc4)nn3)O2)cc1` (stereo unspecified) the inhibition was “inactive”. In the case of `CC(CCC1OC(c2ccc(F)cc2)OOC1(C)C)CCn1cc(-c2ccc(-c3cn(CCC(C)CCC4OC(c5ccc(F)cc5)OOC4(C)C)nn3)cc2)nn1` (stereo unspecified), the inhibition was “inactive”. With `CC(CCC1OC(c2ccc(Cl)cc2)OOC1(C)C)CCn1cc(-c2ccc(-c3cn(CCC(C)CCC4OC(c5ccc(Cl)cc5)OOC4(C)C)nn3)cc2)nn1` (stereo unspecified) the inhibition was “inactive”. In the case of `CC(CCC1OC(c2ccc([N+](=O)[O-])cc2)OOC1(C)C)CCn1cc(COC2[C@H]3OCO[C@H]3CO[C@@]23COC(C)(C)O3)nn1` (stereo partly specified), the inhibition was “inactive”. With `CC(CCC1OC(C)(c2ccc(Cl)cc2)OOC1(C)C)CCn1cc(-c2ccc(-c3cn(CCC(C)CCC4OC(C)(c5ccc(Cl)cc5)OOC4(C)C)nn3)cc2)nn1` (stereo unspecified) the inhibition was “inactive”. With `CC(CCC1OC2(CCCCC2)OOC1(C)C)CCn1cc(-c2ccc(-c3cn(CCC(C)CCC4OC5(CCCCC5)OOC4(C)C)nn3)cc2)nn1` (stereo unspecified) the inhibition was “inactive”. For `CC(CCC1OC(c2ccc3c(c2)OCO3)OOC1(C)C)CCn1cc(COC2[C@H]3OCO[C@H]3CO[C@@]23COC(C)(C)O3)nn1` (stereo partly specified), the inhibition was “inactive”. For `Cc1ccc(C2OOC(C)(C)C(CCC(C)CCn3cc(-c4ccc(-c5cn(CCC(C)CCC6OC(c7ccc(C)cc7)OOC6(C)C)nn5)cc4)nn3)O2)cc1` (stereo unspecified), the inhibition was “inactive”. With `CC(CCC1OC(c2ccc(F)cc2)OOC1(C)C)CCn1cc(COC2[C@H]3OCO[C@H]3CO[C@@]23COC(C)(C)O3)nn1` (stereo partly specified) the inhibition was “inactive”.

Test system: not listed separately
Assay: Down regulation of OPN expression in human MDA-MB-435 cells at 10 uM measured after 24 hrs by Western blot analysis relative to control
Type: functional
Summary of the method: as §2, with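 “10” for “50”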
In the case of `CC(CCC1OC(c2cccc(Br)c2)OOC1(C)C)CCn1cc(COCCNCCOCc2cn(CCC(C)CCC3OC(c4cccc(Br)c4)OOC3(C)C)nn2)nn1` (stereo unspecified), the “fold change (FC)” value was 0.26. In the case of `CC(CCC1OC(c2ccccc2)OOC1(C)C)CCn1cc(COCCNCCOCc2cn(CCC(C)CCC3OC(c4ccccc4)OOC3(C)C)nn2)nn1` (stereo unspecified), the “fold change (FC)” value was 0.11. With `CC(CCC1OC(c2ccc3c(c2)OCO3)OOC1(C)C)CCn1cc(COCCNCCOCc2cn(CCC(C)CCC3OC(c4ccc5c(c4)OCO5)OOC3(C)C)nn2)nn1` (stereo unspecified) the “fold change (FC)” value was 0.33. In the case of `COc1ccc(C2OOC(C)(C)C(CCC(C)CCn3cc(COCCNCCOCc4cn(CCC(C)CCC5OC(c6ccc(OC)cc6)OOC5(C)C)nn4)nn3)O2)cc1` (stereo unspecified), the “fold change (FC)” value was 0.43. In the case of `CC(CCC1OC(c2ccc(Cl)cc2)OOC1(C)C)CCn1cc(COCCNCCOCc2cn(CCC(C)CCC3OC(c4ccc(Cl)cc4)OOC3(C)C)nn2)nn1` (stereo unspecified), the “fold change (FC)” value was 0.45. In the case of `CC(CCC1OC(c2ccc([N+](=O)[O-])cc2)OOC1(C)C)CCn1cc(COCCNCCOCc2cn(CCC(C)CCC3OC(c4ccc([N+](=O)[O-])cc4)OOC3(C)C)nn2)nn1` (stereo unspecified), the “fold change (FC)” value was 0.28. With `CC(CCC1OC(c2ccc(F)cc2)OOC1(C)C)CCn1cc(COCCNCCOCc2cn(CCC(C)CCC3OC(c4ccc(F)cc4)OOC3(C)C)nn2)nn1` (stereo unspecified) the “fold change (FC)” value was 0.17. In the case of `Cc1ccc(C2OOC(C)(C)C(CCC(C)CCn3cc(COCCNCCOCc4cn(CCC(C)CCC5OC(c6ccc(C)cc6)OOC5(C)C)nn4)nn3)O2)cc1` (stereo unspecified), the “fold change (FC)” value was 0.15. In the case of `CC(CCC1OC2(CCCCC2)OOC1(C)C)CCn1cc(COCCNCCOCc2cn(CCC(C)CCC3OC4(CCCCC4)OOC3(C)C)nn2)nn1` (stereo unspecified), the “fold change (FC)” value was 0.27.
